In ChEMBL document CHEMBL4425113, “Chromenopyrazole, a Versatile Cannabinoid Scaffold with in Vivo Activity in a Model of Multiple Sclerosis” (J Med Chem, 2016):
Activity calls are given as the source filed them. The calls are words filed in the database; no cut-off is given here.

Key:
[1] = molecular target: T1, Cannabinoid receptor 2 (Homo sapiens, UniProt P34972); assay: Agonist activity at human CB2 receptor expressed in HEK293 cell membranes assessed as inhibition of forskolin-stimulated cAMP accumulation at 1 uM after 60 mins by HTRF assay; format: functional, cell-based
Summary of the method: (§1)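 HEK293 cells stably expressing hCB2, 5.000 cells/well, forskolin-stimulated; Lance-Ultra TR-FRET cAMP kit, 60 min room temperature with HTRF reagents; 665/620 nm ratio converted to cAMP via standard curve; forskolin level set to 100%.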

[2] = Binding affinity to PDEA modified AGP (unknown origin) at 40 uM by surface plasmon resonance method; format: ADME; settings: human, isolated protein
[3] = molecular target: T1, Cannabinoid receptor 2; assay: Displacement of [3H]-CP55940 from human CB2 receptor expressed in HEK293 cell membranes after 90 mins by liquid scintillation counting method
[4] = molecular target: T1, Cannabinoid receptor 2; assay: Agonist activity at human CB2 receptor expressed in HEK293 cell membranes assessed as inhibition of forskolin-stimulated cAMP accumulation at 200 nM after 60 mins by HTRF assay; format: functional, cell-based; summary of the method: as §1
[5] = molecular target: T1, Cannabinoid receptor 2; assay: Agonist activity at human CB2 receptor expressed in HEK293 cell membranes assessed as inhibition of forskolin-stimulated cAMP accumulation after 60 mins by HTRF assay; format: functional, cell-based
[6] = test system: Mus musculus; assay: Antiinflammatory activity in TMEV-induced SJL/J mouse demyelinating disease model assessed as reduction of microglial activation by measuring […] in Iba-1 expression at 5 mg/kg, ip administered for 7 days by fluorescence assay; format: functional, organism-based
Summary of the method: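 Female SJL/J mice, 12 weeks, inoculated intracerebrally (right hemisphere) with TMEV DA strain; sham get vehicle. Compound 5 mg/kg i.p. daily for 7 days, vehicle 10% DMSO in PBS. Perfused brains PFA-fixed; sections stained anti-Iba1 (1:1,000) plus Alexa secondary; confocal fluorescence intensity, 6 sections/animal, ≥5 animals/group; Kruskal–Wallis test.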

[7] = organism: Homo sapiens; assay: Selectivity ratio of Ki for human CB1 receptor to Ki for human CB2 receptor
Summary of the method: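 Membranes from cells transfected with hCB1 (8 μg/well; Tris 50 mM, MgCl2 5 mM, EDTA 2.5 mM, BSA 0.5 mg/mL, pH 7.4) or hCB2 (4 μg/well; EGTA 2.5 mM, BSA 1 mg/mL, pH 7.5); [3H]CP55940, 90 min at 30 °C. […] Nonspecific binding 10 μM WIN55212-2; GF/C filtration, scintillation; ≥3 experiments in triplicate.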

[8] = molecular target: Cannabinoid receptor 1 (Homo sapiens, UniProt P21554); assay: biochemical; format: cell-based, HEK293
[9] = molecular target: T1, Cannabinoid receptor 2; assay: Agonist activity at human CB2 receptor expressed in HEK293 cell membranes assessed as induction of [35S]-GTPgammaS binding after 60 mins by liquid scintillation spectrometric method; format: functional

T1 sequence (P34972 whole entry): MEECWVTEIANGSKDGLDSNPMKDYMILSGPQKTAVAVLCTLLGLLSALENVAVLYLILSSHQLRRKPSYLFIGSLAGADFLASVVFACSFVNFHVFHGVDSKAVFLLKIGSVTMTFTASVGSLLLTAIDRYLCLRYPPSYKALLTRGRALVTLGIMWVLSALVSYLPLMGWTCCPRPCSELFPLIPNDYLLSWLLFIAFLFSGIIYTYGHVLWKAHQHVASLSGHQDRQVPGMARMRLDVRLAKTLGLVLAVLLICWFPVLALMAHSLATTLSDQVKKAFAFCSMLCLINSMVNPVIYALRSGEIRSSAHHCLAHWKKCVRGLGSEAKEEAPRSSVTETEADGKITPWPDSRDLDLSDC
Cannabinoid receptor 1, sequence (P21554 whole entry): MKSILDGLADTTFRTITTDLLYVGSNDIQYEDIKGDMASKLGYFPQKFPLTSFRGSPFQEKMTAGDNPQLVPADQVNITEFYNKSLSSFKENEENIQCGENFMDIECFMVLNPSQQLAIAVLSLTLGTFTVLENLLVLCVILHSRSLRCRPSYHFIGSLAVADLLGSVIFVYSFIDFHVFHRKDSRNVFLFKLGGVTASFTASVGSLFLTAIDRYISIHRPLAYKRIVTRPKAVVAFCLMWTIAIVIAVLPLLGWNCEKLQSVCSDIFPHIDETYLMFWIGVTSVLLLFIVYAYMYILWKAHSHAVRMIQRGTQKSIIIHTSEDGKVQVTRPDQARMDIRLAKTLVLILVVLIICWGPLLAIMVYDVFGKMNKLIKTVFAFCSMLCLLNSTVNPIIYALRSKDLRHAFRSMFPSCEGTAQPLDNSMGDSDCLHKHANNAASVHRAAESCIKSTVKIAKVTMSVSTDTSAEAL

For CCCCCCC(C)(C)c1cc(OC)c2c(c1)OC(C)(C)c1cnoc1-2, the inhibition [1] was “Active”, the PB [2] was “Active” and the Ki [3] was 12.8 nM. For the same molecule, the inhibition [4] was “Active”, the Emax [5] was 101% and the IC50 [5] was 4.2 nM. For the same molecule, the Activity [6] was “Active”, the Ratio Ki [7] was > 3100 and the Ki [8] was > 40000 nM. For the same molecule, the Emax [9] was 98%.
